From ChEMBL document CHEMBL3588757, “Structure-based design, synthesis and biological testing of piperazine-linked bis-epipodophyllotoxin etoposide analogs” (Bioorg Med Chem, 2015)

Columns and labels:
[1] = target: DNA topoisomerase 2-alpha (Homo sapiens) (UniProt P11388); assay: Inhibition of full-length human recombinant topoisomerase 2-alpha mediated relaxation and cleavage of supercoiled pBR322 plasmid DNA to linear DNA by ethidium bromide staining based gel electrophoresis assay
Method in brief: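 Recombinant full-length human topoisomerase IIα with supercoiled pBR322 DNA at 37 °C. Components mixed on ice before drug addition. Complexes trapped with SDS; products run on ethidium bromide gels. Linear DNA identified against a HindIII-linearized marker; repeated on three days.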

OVCAR-4 = assay: Cytotoxicity against human OVCAR4 cells assessed as cell growth at 50 uM by SRB assay; assay type: functional; conditions: read-out: Activity
TK-10 = assay: Cytotoxicity against human TK10 cells assessed as cell growth at 50 uM by SRB assay; assay type: functional; conditions: read-out: Activity
MCF7 = assay: Cytotoxicity against human MCF7 cells assessed as cell growth at 50 uM by SRB assay; assay type: functional; conditions: read-out: Activity
HCC 2998 = assay: Cytotoxicity against human HCC2998 cells by SRB assay; assay type: functional
Method in brief: (§1)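 Measured in the NCI-60 human tumour cell line panel using five-dose testing. Growth was recorded at each dose for each cell line, and a GI50 was derived for each line.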

HCT-15 = assay: Cytotoxicity against human HCT15 cells by SRB assay; assay type: functional; method in brief: as §1
SF-539 = assay: Cytotoxicity against human SF539 cells by SRB assay; assay type: functional
Method in brief: (§2)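 NCI-60 panel screen; 5-dose testing giving GI50 per cell line, plus a single 10 µM one-dose test. Method details not given beyond the NCI screen.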

SNB-19 [2] = assay: Cytotoxicity against human SNB19 cells by SRB assay; assay type: functional; method in brief: as §2
UO-31 = assay: Cytotoxicity against human UO31 cells by SRB assay; assay type: functional; method in brief: as §2
BT-549 = assay: Cytotoxicity against human BT549 cells by SRB assay; assay type: functional
NCI-H322M [3] = assay: Cytotoxicity against human NCI-H322M cells assessed as cell growth at 0.005 uM by SRB assay; assay type: functional; conditions: read-out: Activity
SW-620 = assay: Cytotoxicity against human SW620 cells assessed as cell growth at 0.005 uM by SRB assay; assay type: functional; conditions: read-out: Activity
SF-268 = assay: Cytotoxicity against human SF268 cells assessed as cell growth at 0.005 uM by SRB assay; assay type: functional; conditions: read-out: Activity
SK-MEL-5 [4] = assay: Cytotoxicity against human SK-MEL-5 cells assessed as cell growth at 0.005 uM by SRB assay; assay type: functional; conditions: read-out: Activity
T47D = assay: Cytotoxicity against human T47D cells assessed as cell growth at 0.005 uM by SRB assay; assay type: functional; conditions: read-out: Activity
HOP-62 [5] = assay: Cytotoxicity against human HOP62 cells assessed as cell growth at 0.05 uM by SRB assay; assay type: functional; conditions: read-out: Activity; method in brief: as §1
SNB-19 [6] = assay: Cytotoxicity against human SNB19 cells assessed as cell growth at 0.05 uM by SRB assay; assay type: functional; conditions: read-out: Activity
LOX IMVI = assay: Cytotoxicity against human LOXIMVI cells assessed as cell growth at 0.05 uM by SRB assay; assay type: functional; conditions: read-out: Activity
OVCAR-3 = assay: Cytotoxicity against human OVCAR3 cells assessed as cell growth at 0.05 uM by SRB assay; assay type: functional; conditions: read-out: Activity
DU-145 = assay: Cytotoxicity against human DU145 cells assessed as cell growth at 0.05 uM by SRB assay; assay type: functional; conditions: read-out: Activity; method in brief: as §1
MDA-MB-231 = assay: Cytotoxicity against human MDA-MB-231/ATCC cells assessed as cell growth at 0.05 uM by SRB assay; assay type: functional; conditions: read-out: Activity
MOLT-4 = assay: Cytotoxicity against human MOLT4 cells assessed as cell growth at 0.5 uM by SRB assay; assay type: functional; conditions: read-out: Activity
HOP-62 [7] = assay: Cytotoxicity against human HOP62 cells assessed as cell growth at 0.5 uM by SRB assay; assay type: functional; conditions: read-out: Activity; method in brief: as §1
NCI-H226 = assay: Cytotoxicity against human NCI-H226 cells assessed as cell growth at 0.5 uM by SRB assay; assay type: functional; conditions: read-out: Activity
HCT-116 = assay: Cytotoxicity against human HCT116 cells assessed as cell growth at 0.5 uM by SRB assay; assay type: functional; conditions: read-out: Activity; method in brief: as §1
SF-295 [8] = assay: Cytotoxicity against human SF295 cells assessed as cell growth at 0.5 uM by SRB assay; assay type: functional; conditions: read-out: Activity
SNB-75 = assay: Cytotoxicity against human SNB75 cells assessed as cell growth at 0.5 uM by SRB assay; assay type: functional; conditions: read-out: Activity
SK-MEL-28 = assay: Cytotoxicity against human SK-MEL-28 cells assessed as cell growth at 0.5 uM by SRB assay; assay type: functional; conditions: read-out: Activity
UACC-257 = assay: Cytotoxicity against human UACC257 cells assessed as cell growth at 0.5 uM by SRB assay; assay type: functional; conditions: read-out: Activity
786-0 = assay: Cytotoxicity against human 786-0 cells assessed as cell growth at 0.5 uM by SRB assay; assay type: functional; conditions: read-out: Activity
RXF 393 = assay: Cytotoxicity against human RXF393 cells assessed as cell growth at 0.5 uM by SRB assay; assay type: functional; conditions: read-out: Activity
NCI-H322M [9] = assay: Cytotoxicity against human NCI-H322M cells assessed as cell growth at 5 uM by SRB assay; assay type: functional; conditions: read-out: Activity
SF-295 [10] = assay: Cytotoxicity against human SF295 cells assessed as cell growth at 5 uM by SRB assay; assay type: functional; conditions: read-out: Activity
SK-MEL-5 [11] = assay: Cytotoxicity against human SK-MEL-5 cells assessed as cell growth at 5 uM by SRB assay; assay type: functional; conditions: read-out: Activity
IGROV-1 = assay: Cytotoxicity against human IGROV1 cells assessed as cell growth at 5 uM by SRB assay; assay type: functional; conditions: read-out: Activity
OVCAR-8 = assay: Cytotoxicity against human OVCAR8 cells assessed as cell growth at 5 uM by SRB assay; assay type: functional; conditions: read-out: Activity
CCRF-CEM = assay: Cytotoxicity against human CCRF-CEM cells assessed as cell growth at 50 uM by SRB assay; assay type: functional; conditions: read-out: Activity
HL-60(TB) = assay: Cytotoxicity against human HL-60(TB) cells assessed as cell growth at 50 uM by SRB assay; assay type: functional; conditions: read-out: Activity; method in brief: as §1
COLO 205 = assay: Cytotoxicity against human COLO205 cells assessed as cell growth at 50 uM by SRB assay; assay type: functional; conditions: read-out: Activity
[12] = read-out: LC50 (the source's name)
[13] = read-out: pLC50 (the source's name) (converted)

Sequence of DNA topoisomerase 2-alpha (Homo sapiens) (P11388 whole entry): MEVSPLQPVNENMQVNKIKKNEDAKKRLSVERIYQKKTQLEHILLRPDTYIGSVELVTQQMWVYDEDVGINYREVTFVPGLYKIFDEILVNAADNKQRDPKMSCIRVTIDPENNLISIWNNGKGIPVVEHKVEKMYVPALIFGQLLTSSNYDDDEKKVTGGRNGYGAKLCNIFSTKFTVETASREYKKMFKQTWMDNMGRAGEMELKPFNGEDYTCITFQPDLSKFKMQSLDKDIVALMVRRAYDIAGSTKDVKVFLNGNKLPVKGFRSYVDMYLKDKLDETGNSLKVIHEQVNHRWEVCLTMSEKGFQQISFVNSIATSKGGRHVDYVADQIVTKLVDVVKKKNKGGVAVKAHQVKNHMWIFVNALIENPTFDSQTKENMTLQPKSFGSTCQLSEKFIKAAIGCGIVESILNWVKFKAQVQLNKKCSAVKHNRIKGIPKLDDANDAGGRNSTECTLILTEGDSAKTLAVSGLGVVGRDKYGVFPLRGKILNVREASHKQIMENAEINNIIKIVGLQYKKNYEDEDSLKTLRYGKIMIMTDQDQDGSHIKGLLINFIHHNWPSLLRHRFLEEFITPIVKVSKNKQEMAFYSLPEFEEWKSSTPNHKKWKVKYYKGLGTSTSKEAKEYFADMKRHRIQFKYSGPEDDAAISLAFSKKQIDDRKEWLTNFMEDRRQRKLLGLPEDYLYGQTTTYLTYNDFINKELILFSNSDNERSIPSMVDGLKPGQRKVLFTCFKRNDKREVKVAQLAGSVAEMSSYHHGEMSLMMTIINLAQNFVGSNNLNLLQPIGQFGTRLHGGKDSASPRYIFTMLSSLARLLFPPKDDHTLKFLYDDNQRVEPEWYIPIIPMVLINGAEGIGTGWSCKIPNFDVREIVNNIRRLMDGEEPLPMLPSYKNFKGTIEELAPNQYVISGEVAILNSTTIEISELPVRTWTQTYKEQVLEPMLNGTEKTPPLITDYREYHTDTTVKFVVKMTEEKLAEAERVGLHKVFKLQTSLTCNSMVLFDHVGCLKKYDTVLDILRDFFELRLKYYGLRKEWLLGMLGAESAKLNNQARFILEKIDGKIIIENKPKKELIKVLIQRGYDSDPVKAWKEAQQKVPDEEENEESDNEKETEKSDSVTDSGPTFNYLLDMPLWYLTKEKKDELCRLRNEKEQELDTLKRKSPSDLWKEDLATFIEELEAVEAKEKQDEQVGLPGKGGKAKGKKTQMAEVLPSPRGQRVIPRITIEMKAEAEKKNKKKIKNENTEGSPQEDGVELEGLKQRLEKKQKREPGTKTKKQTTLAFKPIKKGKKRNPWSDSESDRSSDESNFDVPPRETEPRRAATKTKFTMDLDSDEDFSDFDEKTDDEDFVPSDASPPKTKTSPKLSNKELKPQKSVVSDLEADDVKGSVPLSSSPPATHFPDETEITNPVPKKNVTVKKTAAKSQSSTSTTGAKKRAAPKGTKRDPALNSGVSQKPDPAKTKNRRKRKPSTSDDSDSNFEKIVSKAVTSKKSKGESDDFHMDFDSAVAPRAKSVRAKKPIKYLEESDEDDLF

With `COc1cc([C@@H]2c3cc4c(cc3[C@@H](NC(=O)CN3CCN(CCCCCCCCCCN5CCN(CC(=O)N[C@@H]6c7cc8c(cc7[C@@H](c7cc(OC)c(O)c(OC)c7)[C@H]7C(=O)OC[C@@H]76)OCO8)CC5)CC3)[C@H]3COC(=O)[C@H]23)OCO4)cc(OC)c1O` the “Effect on topoisomerase 2-alpha DNA cleavage (qualitative)” value [1] was “Dose-dependent effect”, the growth at 50 µM (OVCAR-4) was -77% and the growth at 50 µM (TK-10) was -98%. It also gave a growth at 50 µM (MCF7) of -60%, a GI50 (HCC 2998; read-out: GI50) of 1.09 µM and a CC50 (HCC 2998; [12]) of 20.5 µM. For the same compound, the TGI (HCC 2998; read-out: TGI) was 8.39 µM, the GI50 (HCC 2998; read-out: pGI50 (converted)) was 1.1 µM and the CC50 (HCC 2998; [13]) was 20.4 µM. It also gave a TGI (HCC 2998; read-out: pTGI (converted)) of 8.32 µM, a GI50 (HCT-15; read-out: GI50) of 0.359 µM and a CC50 (HCT-15; [12]) of 3.39 µM. It also gave a TGI (HCT-15; read-out: TGI) of 1.24 µM, a GI50 (HCT-15; read-out: pGI50 (converted)) of 0.363 µM and a CC50 (HCT-15; [13]) of 3.39 µM. For the same compound, the TGI (HCT-15; read-out: pTGI (converted)) was 1.23 µM, the GI50 (SF-539; read-out: GI50) was 0.122 µM and the TGI (SF-539; read-out: TGI) was 0.67 µM. It also gave a GI50 (SF-539; read-out: pGI50 (converted)) of 0.123 µM, a TGI (SF-539; read-out: pTGI (converted)) of 0.676 µM and a GI50 (SNB-19 [2]; read-out: GI50) of 0.352 µM. The CC50 (SNB-19 [2]; [12]) was 2.79 µM, the TGI (SNB-19 [2]; read-out: TGI) was 1.1 µM and the GI50 (SNB-19 [2]; read-out: pGI50 (converted)) was 0.355 µM. It also gave a CC50 (SNB-19 [2]; [13]) of 2.82 µM, a TGI (SNB-19 [2]; read-out: pTGI (converted)) of 1.1 µM and a GI50 (UO-31; read-out: GI50) of 0.986 µM. It also gave a CC50 (UO-31; [12]) of 13.5 µM, a TGI (UO-31; read-out: TGI) of 3.61 µM and a GI50 (UO-31; read-out: pGI50 (converted)) of 0.977 µM. It also gave a CC50 (UO-31; [13]) of 13.5 µM, a TGI (UO-31; read-out: pTGI (converted)) of 3.63 µM and a GI50 (BT-549; read-out: GI50) of 0.576 µM. The TGI (BT-549; read-out: TGI) was 1.46 µM, the GI50 (BT-549; read-out: pGI50 (converted)) was 0.575 µM and the TGI (BT-549; read-out: pTGI (converted)) was 1.48 µM. It also gave a growth at 0.005 µM (NCI-H322M [3]) of 96%, a growth at 0.005 µM (SW-620) of 92% and a growth at 0.005 µM (SF-268) of 97%. The growth at 0.005 µM (SK-MEL-5 [4]) was 102%, the growth at 0.005 µM (T47D) was 94% and the growth at 0.05 µM (HOP-62 [5]) was 48%. It also gave a growth at 0.05 µM (SNB-19 [6]) of 93%, a growth at 0.05 µM (LOX IMVI) of 56% and a growth at 0.05 µM (OVCAR-3) of 73%. For the same compound, the growth at 0.05 µM (DU-145) was 77%, the growth at 0.05 µM (MDA-MB-231) was 92% and the growth at 0.5 µM (MOLT-4) was 37%. It also gave a growth at 0.5 µM (HOP-62 [7]) of 23%, a growth at 0.5 µM (NCI-H226) of 49% and a growth at 0.5 µM (HCT-116) of 78%. For the same compound, the growth at 0.5 µM (SF-295 [8]) was 61%, the growth at 0.5 µM (SNB-75) was 34% and the growth at 0.5 µM (SK-MEL-28) was 138%. For the same compound, the growth at 0.5 µM (UACC-257) was 73%, the growth at 0.5 µM (786-0) was 26% and the growth at 0.5 µM (RXF 393) was 71%. The growth at 5 µM (NCI-H322M [9]) was -42%, the growth at 5 µM (SF-295 [10]) was 17% and the growth at 5 µM (SK-MEL-5 [11]) was 52%. The growth at 5 µM (IGROV-1) was 9%, the growth at 5 µM (OVCAR-8) was -28% and the growth at 50 µM (CCRF-CEM) was 2%. For the same compound, the growth at 50 µM (HL-60(TB)) was -46% and the growth at 50 µM (COLO 205) was -35%.
